This is an account of results in ChEMBL document CHEMBL1146206, “Synthesis, cytotoxicity, and antiviral activities of new neolignans related to honokiol and magnolol” (Bioorg Med Chem Lett, 2007).

Calls of active or inactive are those of the source. No cut-off for these calls is given here.

The subject of assay [1] is SVR. The experiment in a line: Antiproliferative activity against mouse SVR cells at 10 ug/mL after 72 hrs. The format is functional. An outline of the steps:
(§1)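 Immortalized endothelial SVR cells were seeded at 10^4 per well in 24-well dishes. The next day, the medium was replaced with fresh medium containing compound or controls. Cells were incubated for 72 h at 37 °C. Cell number was counted in triplicate with a Coulter counter, and results were expressed as percent inhibition of proliferation.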

For assay [2], the system named is SVR. The experiment in a line: Antiproliferative activity against mouse SVR cells at 15 ug/mL after 72 hrs. The format is functional. An outline of the steps:
as §1

Assay [3] has as its system Human immunodeficiency virus 1. The experiment in a line: Antiviral activity against HIV1 in human PBM cells. The format is functional, organism-based. As to conditions: Human immunodeficiency virus 1, PBMC.
Assay [4] in a line: Cytotoxicity against human PBM cells. In kind it is cell-based. To be noted: PBMC.
The next assay deals with CCRF-CEM. The experiment in a line: Cytotoxicity against human CEM cells. In kind it is cell-based.
For the next assay, the system named is Vero. The experiment in a line: Cytotoxicity against Vero cells. In kind it is cell-based. To be noted: Chlorocebus sabaeus.
The test system of assay [5] is SVR. The experiment in a line: Inhibition of tumor growth in SVR cells bearing mouse up to 100 mg/kg, ip after 30 days. The format is functional, organism-based. Details: dose 100 mg/kg. An outline of the steps: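 Nude male mice, 6 weeks old, were inoculated in the flank with SVR cells. Once tumors were visible, about 1 week after inoculation, mice received 3 mg/day intraperitoneally or vehicle control. Treatment ran up to 100 mg/kg for 30 days. Tumor growth and toxicity were compared against vehicle-treated mice.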

As for `C=CCc1cc(C(=C(Cl)Cl)c2ccc(O)c(CC=C)c2)ccc1O`, in the assay with SVR [1], at 10 µg/mL the inhibition was 54%. Further, the inhibition at 15 µg/mL in the assay on SVR [2] stood at 76%. In addition, the EC50 in assay [3] worked out at 14.3 µM. The EC90 in assay [3] amounted to 48.8 µM. Moreover, the half-maximal inhibitory concentration (IC50) was 43.6 µM in assay [4], 17.1 µM in the assay on CCRF-CEM and 12.1 µM with Vero.
Compound `C=CCc1cc(Cc2ccc(O)c(CC=C)c2)ccc1O` had an inhibition at 10 µg/mL in the assay on SVR [1] of 75%. The compound further yielded an inhibition at 15 µg/mL in the assay on SVR [2] of 74%. This compound also showed an EC50 in assay [3] of 13.6 µM. The same compound had an EC90 in assay [3] of 35.1 µM. The IC50 was determined as 33.7 µM in assay [4], 15.1 µM in the assay with CCRF-CEM and 1.9 µM in the assay with Vero.
With `C=CCc1cc(C(c2ccc(O)c(CC=C)c2)c2ccccn2)ccc1O`, testing at 10 µg/mL in the assay on SVR [1] gave an inhibition of 25%. In the assay on SVR [2], this compound registered an inhibition at 15 µg/mL of 46%. It took 35 µM to reach a half-maximal effect in assay [3] (EC50). This compound also registered an EC90 in assay [3] of 67.2 µM. For the same compound, the IC50 amounted to 16.8 µM in assay [4], 16.5 µM in the assay with CCRF-CEM and 14.8 µM with Vero.
As to `C=CCc1cc(/C(CC)=C(\CC)c2ccc(O)c(CC=C)c2)ccc1O`, the inhibition at 10 µg/mL in the assay on SVR [1] is 68%. In the assay on SVR [2], this compound came in with an inhibition at 15 µg/mL of 89%. The compound further displayed a 50% effective concentration (EC50) in assay [3] of 9.5 µM. In assay [3], this compound registered an EC90 of 30.9 µM. Moreover, the figures for the IC50 (in assay [4]; in the assay with CCRF-CEM; in the assay on Vero) were above 100 µM, 3.4 µM and 3.7 µM, respectively. Besides, the result with SVR [5] was inactive.
In the assay with SVR [1], `C=CCc1cc(-c2ncc(O)cn2)ccc1O` had an inhibition at 10 µg/mL of 4.4%. Moreover, the inhibition at 15 µg/mL in the assay with SVR [2] was 10%. The compound also registered an EC50 in assay [3] above 100 µM. In assay [3], this compound registered an EC90 above 100 µM. Further, the IC50 in assay [4] was 31.9 µM; in the assay on CCRF-CEM it was above 100 µM; with Vero, above 100 µM.
Take `C=CCc1cc(C(C)(C)c2ccc(O)c(CC=C)c2)ccc1O`: the inhibition at 10 µg/mL in the assay on SVR [1] amounted to 33%. This compound also returned an inhibition at 15 µg/mL in the assay on SVR [2] of 57%. The EC50 in assay [3] worked out at 4.1 µM. The same compound yielded an EC90 in assay [3] of 47.3 µM. Moreover, the IC50 in assay [4] was above 100 µM; in the assay on CCRF-CEM, 5.8 µM; in the assay on Vero, 13 µM.
In turn, `C=CCc1ccc(O)c(-c2cc(CC=C)ccc2O)c1` [MAGNOLOL] displayed an inhibition at 10 µg/mL in the assay with SVR [1] of 60%. At 15 µg/mL the inhibition in the assay on SVR [2] was 77%. Besides, the midpoint of the response in assay [3], the EC50, lay at 69.3 µM. This compound showed a concentration for an effect of 90% (EC90) in assay [3] above 100 µM. Besides, the IC50 in assay [4] was 38.6 µM; in the assay with CCRF-CEM, 99.5 µM; in the assay with Vero, 50.6 µM.
On to `C=CCc1cc(-c2cccc(CC=C)c2O)ccc1O`, for which 10 µg/mL produced 74% inhibition in the assay on SVR [1]. Further, the inhibition at 15 µg/mL in the assay with SVR [2] was 81%. The midpoint of the response in assay [3], the EC50, lay at 23.4 µM. The same compound returned an EC90 in assay [3] of 81 µM. Moreover, the IC50 in assay [4] came to 36.7 µM; in the assay on CCRF-CEM, 17.9 µM; in the assay on Vero it was 11.4 µM.
For `C=CCc1ccc(O)c(-c2ccc(O)c(CC=C)c2)c1` [HONOKIOL], 10 µg/mL produced 60% inhibition in the assay with SVR [1]. This compound came in with an inhibition at 15 µg/mL in the assay on SVR [2] of 85%. This compound displayed a half-maximal effective concentration (EC50) in assay [3] of 3.3 µM. Also, the IC50 in assay [4] was found to be 16.1 µM; with CCRF-CEM, 10.9 µM; with Vero, 22.5 µM.
In the case of `C=CCc1cc(C2(c3ccc(O)c(CC=C)c3)CCCCC2)ccc1O`, the inhibition at 10 µg/mL with SVR [1] was found to be 63%. Also, at 15 µg/mL the inhibition in the assay on SVR [2] was 79%. In assay [3], this compound gave an EC50 of 36.5 µM. In assay [3], this compound displayed an EC90 of 67.2 µM. The values for the IC50 (in assay [4]; with CCRF-CEM; with Vero) were 55.4 µM, 11 µM and 12.5 µM, respectively.
For the compound `C=CCc1cccc(-c2cccc(CC=C)c2O)c1O`, in the assay on SVR [1], the inhibition at 10 µg/mL was 41%. Moreover, in the assay with SVR [2], the inhibition at 15 µg/mL came to 57%. This compound also came in with an EC50 in assay [3] of 34.8 µM. In addition, in assay [3], the EC90 is 63 µM. The IC50 in assay [4] was 45.9 µM; with CCRF-CEM it was 10.4 µM; in the assay with Vero, 19.8 µM.
In turn, `C=CCc1cc(-c2ccc(O)c(CC=C)c2)ccc1O` registered an inhibition at 10 µg/mL with SVR [1] of 45%. The same compound registered an inhibition at 15 µg/mL in the assay with SVR [2] of 56%. For the same compound, in assay [3], the EC50 is 19.4 µM. Further, the IC50 was above 100 µM in assay [4], 23 µM with CCRF-CEM and 83.2 µM in the assay with Vero.

The inhibition is how much of the control response was suppressed. A lower inhibition goes with a response near the control. By EC50 is commonly meant the concentration that produces a half-maximal response. Low readings indicate a more potent agent, high ones a less potent agent. In general, EC90 refers to the concentration at which the effect reaches the 90% level. Low readings indicate greater potency, high ones weaker potency. As a reminder, the IC50 is the concentration needed to halve the response being measured. Low readings indicate greater potency in that assay, high ones weaker potency in that assay.
